Several values for one entry are separate records, joined by “and”; a condition that tells them apart may be missing. Equal entries are not always repeated. Activity calls are given as the source filed them.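 How the source made its calls: active means blocks the KCNK9 potassium channel at some tested dose and a concentration-response curve can be fitted; inactive means no blocking at any dose, or no curve could be fitted.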
Each compound was assayed against Potassium channel subfamily K member 9 (Homo sapiens) (UniProt Q9NPC2) (assay: blockers of TASK3 potassium channel KCNK9 – cell-based, round III, SAR follow-up (AID 588724)). Details: HEK293-KCNK9, FluxOR thallium flux fluorescence.
Chain of Potassium channel subfamily K member 9 (Homo sapiens) (Q9NPC2 whole entry, looked up): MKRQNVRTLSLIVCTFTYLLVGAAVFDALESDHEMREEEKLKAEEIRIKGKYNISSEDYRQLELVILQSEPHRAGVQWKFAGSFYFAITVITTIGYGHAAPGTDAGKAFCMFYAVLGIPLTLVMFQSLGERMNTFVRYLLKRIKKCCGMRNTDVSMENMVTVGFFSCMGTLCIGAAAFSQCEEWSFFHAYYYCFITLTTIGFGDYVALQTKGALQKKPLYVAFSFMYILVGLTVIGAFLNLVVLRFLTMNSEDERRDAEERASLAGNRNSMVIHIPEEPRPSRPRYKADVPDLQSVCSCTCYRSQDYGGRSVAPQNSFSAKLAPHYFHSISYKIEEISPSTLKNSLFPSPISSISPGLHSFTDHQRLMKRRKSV
Outline: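 Repeats: replicate concentration-response data per compound. Assay system: HEK293 cell line stably expressing human KCNK9 channel. Signal: FluxOR thallium-flux fluorescence, kinetic. Times: dye loading 90 min, compound 20 min, both room temperature, dark. Probe or stimulus: thallium/potassium stimulus, 5x stock of 25 mM K2SO4 plus 7 mM Tl2SO4.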

IC50	SMILES
65.1 nM	CC(C)Oc1ccccc1C(=O)Nc1cccc(NC(=O)c2ccccc2OC(F)(F)F)c1
18000 nM	COc1cccc(-c2nnc(S(C)(=O)=O)n2C(C)C2CC3CCC2C3)c1 (stereo not drawn)
1700 nM	CC(C1CC2CCC1C2)n1cnnc1-c1ccco1 (stereo not drawn)
1390 nM	CC(C1CC2CCC1C2)n1c(SCc2ccccc2)nnc1-c1ccco1 (stereo not drawn)
8460 nM	CC(C1CC2CCC1C2)n1c(SC(F)F)nnc1-c1ccco1 (stereo not drawn)
16400 nM	CC(C1CC2CCC1C2)n1c(-c2ccco2)nnc1C(F)(F)F (stereo not drawn)
150 nM and 290 nM	CC(C1CC2CCC1C2)n1c(-c2ccco2)n[nH]c1=S (stereo not drawn)
2240 nM	COc1ccc(CCSc2nnc(-c3ccco3)n2C(C)C2CC3CCC2C3)cc1OC (stereo not drawn)
1600 nM	CC(C1CC2CCC1C2)n1c(SCC(=O)c2ccc3c(c2)OCO3)nnc1-c1ccco1 (stereo not drawn)
2360 nM	COc1cccc(-c2n[nH]c(=S)n2C(C)C2CC3CCC2C3)c1OC (stereo not drawn)
110 nM	CC(C1CC2CCC1C2)n1c(-c2cccs2)n[nH]c1=S (stereo not drawn)
7770 nM	CC(C1CC2CCC1C2)n1c(SCC(=O)c2ccc(Cl)c(Cl)c2)nnc1-c1ccco1 (stereo not drawn)
2370 nM	CC(C1CC2CCC1C2)n1c(-c2ccccn2)n[nH]c1=S (stereo not drawn)
5210 nM	CC(C1CC2CCC1C2)n1c(SCC(=O)c2ccccc2)nnc1-c1ccco1 (stereo not drawn)
907 nM	CC(CCC1CCCC1)n1c(-c2ccco2)n[nH]c1=S (stereo not drawn)

Second part, the compound before the results:

SMILES	IC50
C[C@H](C1CCCCC1)n1c(-c2ccco2)n[nH]c1=S	187 nM
CC(C1CC2CCC1C2)n1c(-c2cccn2C)n[nH]c1=S (stereo not drawn)	1390 nM
C[C@@H](C1CCCCC1)n1c(-c2ccco2)n[nH]c1=S	9410 nM
CC(C)c1ccccc1C(=O)Nc1cccc(NC(=O)c2ccccc2OC(F)(F)F)c1	732 nM
COc1cc(OC)cc(-c2n[nH]c(=S)n2C(C)C2CC3CCC2C3)c1 (stereo not drawn)	1030 nM
CSc1nnc(-c2ccco2)n1C(C)C1CC2CCC1C2 (stereo not drawn)	21400 nM
COc1cccc(Cc2n[nH]c(=S)n2C(C)C2CC3CCC2C3)c1 (stereo not drawn)	2570 nM
CC(C1CC2CCC1C2)n1c(-c2cccc(F)c2)n[nH]c1=S (stereo not drawn)	134 nM
CC(C1CC2CCC1C2)n1c(-c2ccccc2F)n[nH]c1=S (stereo not drawn)	109 nM
CC(CC1CC2CCC1C2)n1c(-c2ccco2)n[nH]c1=S (stereo not drawn)	292 nM
COc1ccc(C(=O)CSc2nnc(-c3ccco3)n2C(C)C2CC3CCC2C3)cc1OC (stereo not drawn)	1840 nM
CC(C1CCCCC1)n1c(-c2ccco2)n[nH]c1=S (stereo not drawn)	3580 nM
CC(C1CC2CCC1C2)n1c(-c2cccc(N(C)C)c2)n[nH]c1=S (stereo not drawn)	2270 nM
COc1ccc(C(=O)CSc2nnc(-c3ccco3)n2C(C)C2CC3CCC2C3)cc1 (stereo not drawn)	9140 nM
CC(NC(=O)c1ccco1)C1CC2CCC1C2 (stereo not drawn)	13400 nM
CC(C1CC2CCC1C2)n1c(SCC#N)nnc1-c1cccs1 (stereo not drawn)	17700 nM
CC(C1C2CCC1CC2)n1c(-c2ccco2)n[nH]c1=S (stereo not drawn)	1170 nM
COc1cccc(C(=O)CSc2nnc(-c3ccco3)n2C(C)C2CC3CCC2C3)c1 (stereo not drawn)	4650 nM
CC(C1CC2CCC1C2)N(C)C(=O)c1ccco1 (stereo not drawn)	361 nM
COc1ccccc1C(=O)Nc1cccc(NC(=O)c2cccc3ccccc23)c1	236 nM

Same assay, conditions: HEK293-KCNK9, FluxOR thallium flux fluorescence; at 30 µM (top of the series)

SMILES	normalised flux ratio, lower = inhibition
S=c1[nH]nc(-c2ccco2)n1C1CC2CCC1C2 (stereo not drawn)	inactive
CC(C1CC2CCC1C2)n1c(-c2cccnc2)n[nH]c1=S (stereo not drawn)	inactive
S=c1[nH]nc(-c2ccco2)n1CC1CC2CCC1C2 (stereo not drawn)	inactive
COc1ccccc1C(=O)Nc1cc(NC(=O)c2ccccc2C(C)C)ccc1F	inactive
CC(c1cccc2ccccc12)n1c(-c2ccco2)n[nH]c1=S (stereo not drawn)	inactive
CC(C1CC2CCC1C2)n1c(-c2ccc(N(C)C)cc2)n[nH]c1=S (stereo not drawn)	inactive
CC(C1CC2CCC1C2)n1c(-c2ccncc2)n[nH]c1=S (stereo not drawn)	inactive
CC(C1CC2CCC1C2)n1c(-c2ccco2)n[nH]c1=O (stereo not drawn)	inactive

— PubChem BioAssay AID588724 (Johns Hopkins Ion Channel Center, 2011)
